Measured values taken from ChEMBL document CHEMBL1128495, “Synthetic chemical diversity: solid phase synthesis of libraries of C2 symmetric inhibitors of HIV protease containing diamino diol and diamino alcohol cores” (J Med Chem, 1995).

Tests used:
[1] = molecular target: Human immunodeficiency virus type 1 protease (Human immunodeficiency virus 1, UniProt Q72874); test: Inhibition of HIV protease
Summary of the method: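 Fluorometric HIV protease activity assay on unpurified samples. Concentrations were calculated from the weight of unpurified material, with no correction for impurities. Each sample was tested at 3–5 concentrations where feasible, and IC50 was derived from the percent-inhibition data.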

[2] = molecular target: Human immunodeficiency virus type 1 protease (Human immunodeficiency virus 1) (UniProt Q72874); test: Inhibitory activity against HIV Protease at a dose of 0.5 nM
Summary of the method: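 Fluorometric HIV protease activity assay run on an unpurified sample. Concentration was based on the weight of unpurified material, with no correction for impurities. Percent inhibition was read at a single concentration of 0.5 nM.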

| SMILES | IC50 [1] | inhibition [2] |
| --- | --- | --- |
| CC(C)[C@H](NC(=O)CSc1ncccn1)C(=O)N[C@@H](Cc1ccccc1)C[C@H](O)[C@H](Cc1ccccc1)NC(=O)[C@@H](NC(=O)CSc1ncccn1)C(C)C | < 0.001 µM | – |
| Cc1nc(C)c(C(=O)N[C@H](C(=O)N[C@@H](Cc2ccccc2)[C@@H](O)[C@H](O)[C@H](Cc2ccccc2)NC(=O)[C@@H](NC(=O)c2sc(C)nc2C)C(C)C)C(C)C)s1 | 0.86 µM | – |
| CC(C)[C@H](NC(=O)Cc1csc(N)n1)C(=O)N[C@@H](Cc1ccccc1)C[C@H](O)[C@H](Cc1ccccc1)NC(=O)[C@@H](NC(=O)Cc1csc(N)n1)C(C)C | < 0.001 µM | 40% |
| CC(C)[C@H](NC(=O)Cc1csc(N)n1)C(=O)N[C@@H](Cc1ccccc1)[C@@H](O)[C@H](O)[C@H](Cc1ccccc1)NC(=O)[C@@H](NC(=O)Cc1csc(N)n1)C(C)C | 0.012 µM | – |
| Cc1nc(C)c(C(=O)N[C@H](C(=O)N[C@@H](Cc2ccccc2)C[C@H](O)[C@H](Cc2ccccc2)NC(=O)[C@@H](NC(=O)c2sc(C)nc2C)C(C)C)C(C)C)s1 | 0.013 µM | – |
| CC(C)[C@H](NC(=O)C(O)(c1ccccc1)c1ccccc1)C(=O)N[C@@H](Cc1ccccc1)C[C@H](O)[C@H](Cc1ccccc1)NC(=O)[C@@H](NC(=O)C(O)(c1ccccc1)c1ccccc1)C(C)C | 0.16 µM | – |
| COc1cc(CC(=O)N[C@H](C(=O)N[C@@H](Cc2ccccc2)C[C@H](O)[C@H](Cc2ccccc2)NC(=O)[C@@H](NC(=O)Cc2cc(OC)c(OC)c(OC)c2)C(C)C)C(C)C)cc(OC)c1OC | < 0.001 µM | 71% |
| CC(C)[C@H](NC(=O)CC1NC(=O)NC1=O)C(=O)N[C@@H](Cc1ccccc1)[C@@H](O)[C@H](O)[C@H](Cc1ccccc1)NC(=O)[C@@H](NC(=O)CC1NC(=O)NC1=O)C(C)C (some centres undefined) | 0.0096 µM | 33% |
| CC(C)[C@H](NC(=O)CC1NC(=O)NC1=O)C(=O)N[C@@H](Cc1ccccc1)C[C@H](O)[C@H](Cc1ccccc1)NC(=O)[C@@H](NC(=O)CC1NC(=O)NC1=O)C(C)C (some centres undefined) | < 0.001 µM | 43% |
| CC(C)[C@H](NC(=O)C(O)(c1ccccc1)c1ccccc1)C(=O)N[C@@H](Cc1ccccc1)[C@@H](O)[C@H](O)[C@H](Cc1ccccc1)NC(=O)[C@@H](NC(=O)C(O)(c1ccccc1)c1ccccc1)C(C)C | 6.4 µM | – |
